Assay outcomes as filed in PubChem BioAssay.
H69AR growth 86K: blocks growth of human H69AR lung tumor cells; H69AR lung tumor viability, ATP luminescence, 72 h; hits give low values; 85,000 tested, 6% active; viability, % at 10 µM; AID 598;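 active = viability at or below 40%; inactive = viability above 40%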;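 also: multidrug resistant small cell line overexpressing MRP-1 efflux transporter; 100% = mean luminescence of untreated control wells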
Ecoli tolC: blocks growth of E. coli BW25113 tolC mutant; OD615; growth inhibition, % at 10 µM (by protocol); 65,000 tested, 2.2% active;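 active = growth inhibition at or above a cutoff equal to the mean over every tested compound plus 3 SD, cut at about 60% in these data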;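 also: growth measured after 20 h incubation at 37 °C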
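System: E. coli ΔtolC::kan strain BW25113; Buffer or medium: LB broth supplemented with 50 µg/mL kanamycin; Compound: 10 µM final, single dose; Incubation: bacterial growth with compound for 20 h at 37 °C; Signal: A615 absorbance measurement; Evaluation: growth inhibition in percent.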
Fibroblast inh: blocks proliferation of human lung fibroblasts; AID 719; LL 47 human lung fibroblast viability, ATP luminescence; hits give low values; 85,000 tested, 1.1% active; viability, % at 10 µM;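 active = viability at or below 50% in the single dose screen; inactive = viability above 50%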;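 also: compound exposure lasted 72 h before the ATP readout; 100% = median luminescence of untreated cell-only wells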
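Assay system: human lung fibroblast line LL 47, low passage. Input: 1,150 fibroblasts seeded per well. Times: overnight cell rest, 72 h compound treatment at 37 °C. Evaluation: % viability of median cell-only signal. Technique: luminescent ATP detection, CellTiter-Glo. Control set: cell-only wells, no compound.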
HUVEC inhibit: blocks proliferation of human endothelial cells; HUVEC proliferation, CellTiter-Glo luminescence, 72 h; hits give low values; viability, % at 10 µM (by protocol); 86,000 tested, 1.1% active;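 active = viability at or below 30%; inactive = viability above 30%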;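 also: 100% = median luminescence of DMSO-only cell control wells on each plate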
Jurkat viability: cytotoxicity toward Jurkat cells | Jurkat E6.1 viability, ATP luminescence, 48 h | inhibition, % at 4 µM | 56,000 tested, 1.2% active;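 active = inhibition above the mean inhibition of all tested compounds plus 3 SD, cut at about 28% in these data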
E coli WT exp: growth inhibitors of E. coli BW25113 wild type; AID 710; OD600 absorbance; 98,000 tested, 0.15% active; growth inhibition, % at 100 µM;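 active = growth inhibition above about 50% at one test dose, limit read from the data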;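 also: growth measured after 20 h incubation at 37 °C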
An asterisk follows results filed as active; / = no result given. The list is not random: actives were taken first. Their share in the collection is about 6.4%.

SMILES	H69AR growth 86K	Ecoli tolC	Fibroblast inh	HUVEC inhibit	Jurkat viability	E coli WT exp
Cc1cc(NC(=O)CSc2nc3sc(C)c(C)c3c(=O)n2C2CCCC2)no1	15.2*	/	14.6*	44.6	/	-9.0
COc1ccc(NC(=O)C2CCCN2S(=O)(=O)c2ccc3c(c2)CCC(=O)N3)cc1Cl (stereo not drawn)	93.9	-3.4	104.2	96.4	-1.6	4.0
Cc1ccc(OC(F)F)c(NC(=O)Nc2cccc(C(F)(F)F)c2)c1	2.4*	/	35.4*	43.4	/	2.0
CCOc1ccc(C2C=C(c3ccc(C)cc3)Nc3nnnn32)cc1 (stereo not drawn)	2.2*	-0.5	51.0	21.9*	-5.9	-5.0
O=C(NC1CCCC1)c1ccc(S(=O)(=O)N2CCOCC2)cc1	84.3	/	98.1	96.5	/	3.0
O=C(CN(C1CC1)S(=O)(=O)c1ccc(S(=O)(=O)NC2CCCCC2)cc1)Nc1ccccc1	58.3	82.9*	90.2	82.5	11.1	-12.0
Cn1c(C(=O)NCCCN2CCN(c3ccccc3F)CC2)cc2c(=O)n(C)c3ccccc3c21	27.6*	31.9	42.5*	41.7	3.5	-2.0
CC1CCN(S(=O)(=O)c2cccc(C(=O)NCc3cccs3)c2)CC1	103.0	61.6*	104.9	123.3	8.3	-7.0
CCCCN(CC)C(=O)Cc1cn(C)c2ccccc12	86.8	/	113.3	99.0	/	8.0
CCOC(=O)c1nnn(CC(=O)N2N=C(c3ccc(Cl)cc3)CC2c2ccccc2)c1C(=O)OCC (stereo not drawn)	19.0*	/	67.8	74.8	/	/
CCCOc1ccccc1C1CC(=O)NC2=C1C(=O)CCC2 (stereo not drawn)	85.6	-6.2	66.0	66.2	95.2*	-6.0
Cc1cc(C)nc(N2CCN(c3nnnn3-c3ccccc3)CC2)n1	89.7	-20.0	95.3	93.8	-1.3	-5.0
O=C1c2[nH]nc(-c3ccccc3O)c2C(c2cccc(Cl)c2)N1CC1CCCO1 (stereo not drawn)	21.1*	88.0*	91.1	71.3	5.8	6.0
CC(C)NC(=O)c1c2c(nc3ccccc13)CCCC2	33.2*	/	100.3	88.1	/	/
CCOC(=O)C1=NNC(C(=O)c2ccc(OC)cc2)C1c1ccccc1 (stereo not drawn)	96.3	/	102.2	98.7	/	6.0
O=C(Nc1nc2ccccc2[nH]1)c1ccccc1F	/	-3.7	/	/	51.7*	-2.0
Cn1ncc(N=Cc2ccccc2)c1C(=O)Nc1cccc(Cl)c1	37.6*	/	77.6	61.0	/	-7.0
CC1(C)CC(=O)c2cc(C(=O)NCc3ccco3)c(=O)n(-c3ccc(Cl)cc3)c2C1	58.9	23.5	47.6*	92.6	4.8	0.0
CCOC(=O)C1=C(C)OC(N)=C(C#N)C1c1c(C)nn(-c2ccccc2)c1Cl (stereo not drawn)	/	21.1	92.4	83.7	/	5.0
CC(C)CCCC(C)NS(=O)(=O)Cc1ccccc1 (stereo not drawn)	109.7	/	108.2	97.7	/	5.0
CCC(C)c1ccc(NC(=O)C2CCCN(c3ncccn3)C2)cc1 (stereo not drawn)	/	58.5	/	/	61.3*	2.0
COc1ccccc1-c1nc(C(N)=O)c2[nH]c(=O)n(-c3cccc(C)c3)c2n1	/	11.3	/	/	-2.2	-4.0
CN(CC(=O)Nc1ccc(C#N)cc1)Cc1ccc(Cl)cc1	97.5	17.3	101.7	96.1	-1.2	23.0
O=C1c2cccc3c([N+](=O)[O-])ccc(c23)C(=O)N1c1nccs1	0.8*	/	23.4*	2.0*	/	0.0
Cc1cc(-c2cc(-c3ccc(Cl)cc3)nc(N)c2C#N)co1	42.6	9.0	99.2	69.0	/	-3.0
SMILES	H69AR growth 86K	Ecoli tolC	Fibroblast inh	HUVEC inhibit	Jurkat viability	E coli WT exp
Cc1c(Cl)cccc1NC(=O)C1NC(=O)CC1c1ccccc1 (stereo not drawn)	105.9	/	102.9	106.1	/	-1.0
CCOC(=O)c1c(C)oc2c1c(C(c1cccnc1)N1CCCCC1)c(O)c1ccccc12 (stereo not drawn)	7.3*	/	54.3	47.6	/	-8.0
COc1ccc(NC(=O)C2CC(=O)OC23CCOC(C)(C)C3)cc1 (stereo not drawn)	88.1	/	98.2	91.3	/	7.0
Cc1cc(C)c(C)c(S(=O)(=O)N2CCN(CC(=O)NC(=O)NCc3ccccc3)CC2)c1C	92.3	/	94.1	90.4	/	-1.0
CCOC(=O)Cc1csc(NC(=O)c2ccc(NC(C)=O)cc2)n1	78.7	/	104.5	89.3	/	/
O=C(Nc1ccc(N2CCOCC2)c(Cl)c1)c1ccccc1F	56.0	/	103.0	109.5	/	4.0
Cc1ccc(N(CC(=O)Nc2ccc(S(=O)(=O)N3CCOCC3)cc2)S(C)(=O)=O)cc1C	82.2	4.5	107.3	106.3	/	3.0
COc1ccc(-c2nc(-c3ccc(NC(=O)c4ccc(Br)o4)cc3)no2)cc1OC	3.5*	-10.6	63.2	34.9	-4.2	-4.0
CCC(C)C(NC(=O)C(C)NC(=O)CNC(=O)CNC(=O)OCc1ccccc1)C(=O)OC (stereo not drawn)	100.8	/	100.1	93.9	/	/
COc1ccc(OC(=O)c2cccc([N+](=O)[O-])c2)c(C(=O)/C=C/c2cccs2)c1	3.4*	/	93.3	53.1	/	-23.0
O=C(O)CCC(=O)CCC(=O)c1ccc(Cl)cc1	74.0	-1.0	114.7	100.9	/	-9.0
CCOc1cc(-c2cc(-c3ccc(C)o3)nc(N)c2C#N)ccc1O	12.2*	/	83.3	52.2	/	-1.0
Cc1ccc2oc(=O)n(CCCOc3ccccc3)c2c1	/	46.6	97.3	121.3	2.5	2.0
Cn1cc(/C=N/n2cnc3sc4c(c3c2=O)CCCC4)c2ccccc21	26.5*	34.5	89.5	77.8	4.7	-8.0
Cc1ccc(-c2nnc(SCC(=O)Nc3ccc(S(=O)(=O)N4CCCCCC4)cc3)o2)cc1	8.8*	6.3	80.9	37.2	3.2	-5.0
CCCCC1(O)CC(C(F)(F)F)=NN1C(=O)COc1ccccc1 (stereo not drawn)	68.5	/	98.8	104.0	/	/
COc1ccc(CNc2ccc3c(c2)ncn3-c2ccccc2OC)cc1	92.6	/	98.4	95.3	/	-10.0
Cc1cc(C)c(Cc2c(C)nc3c(C(=O)NCc4ccco4)cnn3c2C)c(C)c1	74.0	/	96.6	59.4	/	-7.0
CCCc1cc(C(=O)Cc2ccc(C(=O)OCC)o2)c(O)cc1O	92.5	65.5*	93.1	109.0	11.5	12.0
COc1ccc(OC)c(-c2cc(C(=O)N3CCc4ccccc4C3)no2)c1	/	69.2*	/	/	-6.4	-19.0
CC(C)Oc1cccc(-c2cc(C(=O)N3CCN(S(C)(=O)=O)CC3)c3ccccc3n2)c1	24.1*	24.2	96.6	88.7	-4.7	1.0
COc1ccc(Cl)cc1NC(=O)Nc1ccc(Br)cn1	37.7*	/	90.8	97.6	/	-4.0
CCc1cc(/C(Cc2ccccn2)=N\O)c(O)cc1O	73.6	/	95.2	85.1	/	5.0
CCn1cc(C(=O)NC2CC3CCC2C3)c(=O)c2ccc(C)nc21 (stereo not drawn)	96.5	-0.2	98.2	87.7	-5.1	/
CN1CCN(c2nc(C#N)cc(-c3ccccc3)n2)CC1	85.1	/	98.5	94.4	/	-2.0
